Source: ChEMBL document CHEMBL1811829, “Discovery of selective indole-based prostaglandin D₂ receptor antagonist” (Bioorg Med Chem, 2011)

Assays:
[1] = target: T1, Prostaglandin E2 receptor EP1 subtype (Mus musculus, UniProt P35375); assay: Displacement of [3H]-PGE2 from mouse EP1 receptor expressed in CHO cells after 20 mins by liquid scintillation counting; format: cell-based
T1 sequence (P35375 whole entry): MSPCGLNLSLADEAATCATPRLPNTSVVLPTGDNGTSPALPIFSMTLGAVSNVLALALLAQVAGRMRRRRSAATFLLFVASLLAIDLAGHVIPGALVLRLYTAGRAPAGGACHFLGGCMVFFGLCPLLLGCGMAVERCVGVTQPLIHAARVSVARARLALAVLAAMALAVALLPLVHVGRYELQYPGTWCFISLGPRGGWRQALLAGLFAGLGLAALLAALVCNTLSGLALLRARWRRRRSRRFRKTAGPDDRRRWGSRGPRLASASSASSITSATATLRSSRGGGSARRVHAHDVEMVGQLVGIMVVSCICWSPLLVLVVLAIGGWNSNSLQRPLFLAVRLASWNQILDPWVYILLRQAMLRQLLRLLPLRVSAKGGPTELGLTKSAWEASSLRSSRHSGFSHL
How it was run: (§1)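 Membranes from CHO cells stably expressing mEP1, mEP2, mEP3a, mEP4 or mFP were used. The radioligand was 2.5 nM [³H]PGE₂ for EP receptors and 2.5 nM [³H]PGF2α for FP. Buffer was 10 mM KH₂PO₄–KOH pH 6.0 with 1 mM EDTA, 10 mM MgCl₂ and 100 mM NaCl. Incubation was at room temperature, 20 min for mEP1 and 60 min for the others. Samples were filtered on GF/B, washed with phosphate/NaCl pH 6.0, dried 60 min at 60 °C and scintillation counted.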

[2] = target: Prostaglandin F2-alpha receptor (Mus musculus, UniProt P43117); assay: Displacement of [3H]-PGF2-alpha from mouse FP receptor expressed in CHO cells after 60 mins by liquid scintillation counting; format: cell-based; how it was run: as §1
Prostaglandin F2-alpha receptor, sequence (P43117 whole entry): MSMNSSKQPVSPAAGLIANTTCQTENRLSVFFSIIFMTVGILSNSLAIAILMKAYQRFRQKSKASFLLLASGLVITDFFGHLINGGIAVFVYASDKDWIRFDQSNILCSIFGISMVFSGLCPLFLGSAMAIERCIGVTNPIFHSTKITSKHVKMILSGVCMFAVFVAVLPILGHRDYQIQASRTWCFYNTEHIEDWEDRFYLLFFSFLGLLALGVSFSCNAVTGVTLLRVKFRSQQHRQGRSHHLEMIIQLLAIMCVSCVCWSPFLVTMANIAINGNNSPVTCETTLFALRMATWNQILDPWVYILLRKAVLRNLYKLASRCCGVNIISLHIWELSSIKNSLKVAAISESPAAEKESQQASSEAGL

[3] = target: T2, Prostaglandin D2 receptor (Mus musculus, UniProt P70263); assay: Displacement of [3H]-PGD2 from mouse DP receptor expressed in CHO cells after 20 mins by liquid scintillation counting; format: cell-based
T2 sequence (P70263 whole entry): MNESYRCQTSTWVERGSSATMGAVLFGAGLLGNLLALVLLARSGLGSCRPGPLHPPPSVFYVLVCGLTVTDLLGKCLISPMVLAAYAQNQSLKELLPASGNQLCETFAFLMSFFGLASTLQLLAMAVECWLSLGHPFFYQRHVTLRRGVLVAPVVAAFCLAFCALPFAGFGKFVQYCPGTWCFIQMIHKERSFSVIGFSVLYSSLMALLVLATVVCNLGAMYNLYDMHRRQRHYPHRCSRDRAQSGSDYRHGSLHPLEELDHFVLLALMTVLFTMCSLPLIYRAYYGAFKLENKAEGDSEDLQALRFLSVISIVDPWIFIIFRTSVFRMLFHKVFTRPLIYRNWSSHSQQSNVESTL
How it was run: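 Membranes from CHO cells stably expressing mDP were incubated with 2.5 nM [³H]PGD₂ and compounds at various concentrations. Buffer was 25 mM HEPES–NaOH pH 7.4 with 1 mM EDTA, 5 mM MgCl₂ and 10 mM MnCl₂, for 20 min at room temperature. Samples were filtered on GF/B and washed with Tris–HCl pH 7.4, NaCl, 0.01% BSA. Filters were dried 60 min at 60 °C and read by scintillation counting. Nonspecific binding was set with excess unlabeled PGD₂.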

[4] = target: Prostaglandin E2 receptor EP4 subtype (Mus musculus, UniProt P32240); assay: Displacement of [3H]-PGE2 from mouse EP4 receptor expressed in CHO cells after 60 mins by liquid scintillation counting; format: cell-based; how it was run: as §1
Prostaglandin E2 receptor EP4 subtype, sequence (P32240 whole entry): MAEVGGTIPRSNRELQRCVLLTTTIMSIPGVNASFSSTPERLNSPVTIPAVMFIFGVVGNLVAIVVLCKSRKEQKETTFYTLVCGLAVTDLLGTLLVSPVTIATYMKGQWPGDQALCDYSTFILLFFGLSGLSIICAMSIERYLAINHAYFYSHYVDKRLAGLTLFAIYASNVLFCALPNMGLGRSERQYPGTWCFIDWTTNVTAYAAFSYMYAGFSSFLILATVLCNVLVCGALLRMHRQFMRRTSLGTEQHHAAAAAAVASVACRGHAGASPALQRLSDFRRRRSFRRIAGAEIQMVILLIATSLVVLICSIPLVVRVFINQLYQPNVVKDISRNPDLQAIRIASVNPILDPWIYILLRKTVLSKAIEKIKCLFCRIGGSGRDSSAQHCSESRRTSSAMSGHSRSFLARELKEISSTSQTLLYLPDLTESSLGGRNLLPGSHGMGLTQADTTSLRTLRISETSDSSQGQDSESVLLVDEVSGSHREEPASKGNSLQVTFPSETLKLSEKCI

Prostacyclin receptor = Prostacyclin receptor (Homo sapiens, UniProt P43119); assay: Displacement of [3H]-Iloprost from human IP receptor expressed in CHO cells after 30 mins by liquid scintillation counting; format: cell-based
Prostacyclin receptor, sequence (P43119 whole entry): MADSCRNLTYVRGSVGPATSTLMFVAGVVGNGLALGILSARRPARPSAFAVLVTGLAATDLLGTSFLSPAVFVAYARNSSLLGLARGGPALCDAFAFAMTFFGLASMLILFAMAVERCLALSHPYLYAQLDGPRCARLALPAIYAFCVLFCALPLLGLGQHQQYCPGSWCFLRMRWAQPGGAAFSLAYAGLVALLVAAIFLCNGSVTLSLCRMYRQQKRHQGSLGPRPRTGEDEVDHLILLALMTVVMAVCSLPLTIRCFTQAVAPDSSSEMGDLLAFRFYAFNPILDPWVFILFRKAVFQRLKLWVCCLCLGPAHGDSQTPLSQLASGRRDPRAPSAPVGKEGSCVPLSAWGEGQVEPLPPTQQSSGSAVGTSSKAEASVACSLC
How it was run: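 Membranes from CHO cells expressing hIP were incubated with 5.0 nM [³H]Iloprost and compounds at various concentrations. Buffer was 50 mM Tris–HCl pH 7.5 with 1 mM EDTA and 10 mM MgCl₂, for 30 min at room temperature. Samples were filtered on GF/B, washed with 10 mM Tris–HCl/100 mM NaCl pH 7.5, dried 60 min at 60 °C and scintillation counted.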

[5] = target: T3, Prostaglandin E2 receptor EP3 subtype (Mus musculus, UniProt P30557); assay: Displacement of [3H]-PGE2 from mouse EP3 receptor expressed in CHO cells after 60 mins by liquid scintillation counting; format: cell-based; how it was run: as §1
T3 sequence (P30557 whole entry): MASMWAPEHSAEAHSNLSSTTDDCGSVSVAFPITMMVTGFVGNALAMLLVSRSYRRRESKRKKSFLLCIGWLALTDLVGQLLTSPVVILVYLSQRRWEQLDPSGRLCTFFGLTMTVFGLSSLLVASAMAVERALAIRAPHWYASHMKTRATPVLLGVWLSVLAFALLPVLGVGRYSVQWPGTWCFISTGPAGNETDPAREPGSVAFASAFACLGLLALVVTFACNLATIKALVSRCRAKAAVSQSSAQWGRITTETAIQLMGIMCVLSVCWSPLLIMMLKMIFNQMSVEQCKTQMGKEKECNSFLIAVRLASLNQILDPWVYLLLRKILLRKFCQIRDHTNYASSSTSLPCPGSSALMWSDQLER

[6] = target: Prostaglandin E2 receptor EP2 subtype (Mus musculus, UniProt Q62053); assay: Displacement of [3H]-PGE2 from mouse EP2 receptor expressed in CHO cells after 60 mins by liquid scintillation counting; format: cell-based; how it was run: as §1
Prostaglandin E2 receptor EP2 subtype, sequence (Q62053 whole entry): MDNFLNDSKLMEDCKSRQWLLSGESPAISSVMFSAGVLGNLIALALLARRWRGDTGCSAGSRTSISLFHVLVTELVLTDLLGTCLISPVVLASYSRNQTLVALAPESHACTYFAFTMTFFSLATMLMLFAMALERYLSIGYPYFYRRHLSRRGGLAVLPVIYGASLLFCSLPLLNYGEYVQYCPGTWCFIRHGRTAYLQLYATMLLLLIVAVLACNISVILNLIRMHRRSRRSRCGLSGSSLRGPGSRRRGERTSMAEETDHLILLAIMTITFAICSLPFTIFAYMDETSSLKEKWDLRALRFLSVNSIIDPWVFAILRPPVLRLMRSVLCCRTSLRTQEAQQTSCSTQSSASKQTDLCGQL

Thromboxane A2 receptor = target: T4, Thromboxane A2 receptor (Homo sapiens, UniProt P21731); assay: Displacement of [3H]-SQ29548 from human TP receptor expressed in CHO cells after 30 mins by liquid scintillation counting; format: cell-based
T4 sequence (P21731 whole entry): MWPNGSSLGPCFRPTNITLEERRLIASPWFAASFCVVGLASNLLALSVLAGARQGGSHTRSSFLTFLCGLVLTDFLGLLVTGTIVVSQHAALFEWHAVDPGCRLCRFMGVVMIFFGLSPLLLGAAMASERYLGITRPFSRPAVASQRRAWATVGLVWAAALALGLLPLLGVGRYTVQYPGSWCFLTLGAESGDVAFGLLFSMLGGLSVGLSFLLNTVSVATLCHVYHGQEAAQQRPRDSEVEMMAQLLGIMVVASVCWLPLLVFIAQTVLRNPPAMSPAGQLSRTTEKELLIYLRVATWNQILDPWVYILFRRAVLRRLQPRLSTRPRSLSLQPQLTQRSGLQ
How it was run: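 Membranes from CHO cells expressing hTP were incubated with 5.0 nM [³H]-SQ29548 and compounds at various concentrations. Buffer was 10 mM Tris–HCl pH 7.5 with 100 mM NaCl, for 30 min at room temperature. Samples were filtered on GF/B, washed with the same buffer, dried 60 min at 60 °C and scintillation counted. Nonspecific binding was set with excess unlabeled SQ29548.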

[7] = target: T2, Prostaglandin D2 receptor; assay: Antagonist activity at mouse DP receptor expressed in CHO cells assessed as inhibition of PGD2-induced cAMP accumulation after 10 mins by enzyme immunoassay in the presence of 0.1% BSA; format: functional, cell-based
How it was run: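 CHO cells stably expressing mDP were seeded at 1 × 10⁵ cells/well and grown 2 days. They were preincubated about 10 min at 37 °C in MEM with Diclofenac, then given assay medium (MEM, 0.1% BSA, 1 mM IBMX, Diclofenac). Test compound at various concentrations plus 10 nM PGD₂ was added for 10 min at 37 °C. The reaction was stopped with ice-cold 10% TCA and TCA was extracted. cAMP was measured by EIA. IC50 came from cAMP relative to the PGD₂-only maximum.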

Structure (SMILES)	Ki [1] [nM]	Ki [2] [nM]	Ki [3] [nM]	Ki [4] [nM]	Ki (Prostacyclin receptor) [nM]	Ki [5] [nM]	Ki [6] [nM]	Ki (Thromboxane A2 receptor) [nM]	IC50 [7] [nM]
Cc1c(CC(=O)O)c2ccccc2n1C(=O)c1ccc(OC[C@@H]2CN(C)c3ccccc3O2)cc1	> 10000	2100	7.7	> 10000	200	1700	210	> 10000	–
Cc1ccc2c(c1)c(CC(=O)O)c(C)n2C(=O)c1ccc(OC[C@@H]2CN(C)c3ccccc3O2)cc1	5200	1700	28	3600	1100	2800	340	> 10000	4.3
Cc1c(CC(=O)O)c2cc(Cl)ccc2n1C(=O)c1ccc(OC[C@@H]2CN(C)c3ccccc3O2)cc1	> 10000	2200	29	> 10000	49	> 10000	330	–	3.1
Cc1c(CC(=O)O)c2cc(F)ccc2n1C(=O)c1ccc(OC[C@@H]2CN(C)c3ccccc3O2)cc1	> 10000	1700	5.7	> 10000	320	1900	250	> 10000	1.8
COc1cc(C(=O)n2c(C)c(CC(=O)O)c3ccccc32)ccc1OC[C@@H]1CN(C)c2ccccc2O1	–	–	340	–	430	–	–	–	–
Cc1c(OC[C@@H]2CN(C)c3ccccc3O2)ccc(C(=O)n2c(C)c(CC(=O)O)c3ccccc32)c1C	–	–	380	–	98	–	–	–	–
Cc1cc(OC[C@@H]2CN(C)c3ccccc3O2)ccc1C(=O)n1c(C)c(CC(=O)O)c2cc(F)ccc21	–	–	2.7	–	130	–	–	–	3.2
COc1cc(C(=O)n2c(C)c(CC(=O)O)c3cc(F)ccc32)ccc1OC[C@@H]1CN(C)c2ccccc2O1	–	–	–	–	1500	–	–	–	68
Cc1c(OC[C@@H]2CN(C)c3ccccc3O2)ccc(C(=O)n2c(C)c(CC(=O)O)c3cc(F)ccc32)c1C	–	–	–	–	230	–	–	–	32
Cc1cc(C(=O)n2c(C)c(CC(=O)O)c3cc(F)ccc32)c(C)cc1OC[C@@H]1CN(C)c2ccccc2O1	–	–	14	–	93	–	–	–	2.8
Cc1cc(OC[C@@H]2COc3ccccc3O2)ccc1C(=O)n1c(C)c(CC(=O)O)c2ccccc21	–	–	22	–	570	–	–	–	3.8
Cc1cc(OC[C@@H]2Cc3ccccc3O2)ccc1C(=O)n1c(C)c(CC(=O)O)c2ccccc21	–	–	7.1	–	280	–	–	–	7
COc1ccc2c(c1)c(CC(=O)O)c(C)n2C(=O)c1ccc(Cl)cc1 [INDOMETHACIN]	> 10000	–	> 10000	> 10000	–	> 10000	> 10000	–	–

Other lines, results leading:

Ki [1] [nM]	Ki [2] [nM]	Ki [3] [nM]	Ki [4] [nM]	Ki (Prostacyclin receptor) [nM]	Ki [5] [nM]	Ki [6] [nM]	Ki (Thromboxane A2 receptor) [nM]	IC50 [7] [nM]	Structure (SMILES)
> 10000	–	9.9	3000	1000	2500	310	–	–	COc1ccc2c(c1)c(CC(=O)O)c(C)n2C(=O)c1ccc(OC[C@@H]2CN(C)c3ccccc3O2)cc1
–	–	3.8	–	110	–	–	–	2.5	Cc1c(CC(=O)O)c2ccccc2n1C(=O)c1ccc(OC[C@@H]2CN(C)c3ccccc3O2)cc1F
–	–	140	–	72	–	–	–	–	Cc1cc(C(=O)n2c(C)c(CC(=O)O)c3ccccc32)ccc1OC[C@@H]1CN(C)c2ccccc2O1
–	–	380	–	91	–	–	–	–	Cc1c(CC(=O)O)c2ccccc2n1C(=O)c1ccc(OC[C@@H]2CN(C)c3ccccc3O2)c(Cl)c1
–	–	240	–	210	–	–	–	–	Cc1c(CC(=O)O)c2ccccc2n1C(=O)c1ccc(OC[C@@H]2CN(C)c3ccccc3O2)c(F)c1
–	–	360	–	94	–	–	–	–	Cc1cc(C(=O)n2c(C)c(CC(=O)O)c3ccccc32)c(C)cc1OC[C@@H]1CN(C)c2ccccc2O1
–	–	3.8	–	320	–	–	–	0.7	Cc1c(CC(=O)O)c2cc(F)ccc2n1C(=O)c1ccc(OC[C@@H]2CN(C)c3ccccc3O2)cc1F
–	–	59	–	160	–	–	–	42	Cc1cc(C(=O)n2c(C)c(CC(=O)O)c3cc(F)ccc32)ccc1OC[C@@H]1CN(C)c2ccccc2O1
–	–	43	–	2100	–	–	–	72	Cc1cc(OC[C@@H]2COc3ccccc32)ccc1C(=O)n1c(C)c(CC(=O)O)c2ccccc21
–	–	–	–	3000	–	–	–	43	Cc1cc(OCC2Oc3ccccc3O2)ccc1C(=O)n1c(C)c(CC(=O)O)c2ccccc21
–	–	–	–	> 10000	–	–	–	6.2	Cc1cc(OCC2Cc3ccccc3N2C)ccc1C(=O)n1c(C)c(CC(=O)O)c2ccccc21 (stereo not given)
–	–	22	–	5100	–	–	–	3.1	CCN1c2ccccc2CC1COc1ccc(C(=O)n2c(C)c(CC(=O)O)c3ccccc32)c(C)c1 (stereo not given)
–	–	5.4	–	520	–	–	–	1.8	Cc1cc(OC[C@@H]2COc3ccc(F)cc32)ccc1C(=O)n1c(C)c(CC(=O)O)c2ccccc21
